In the library only some 2.3% were active in any assay of this set; here they are far more common.
DENV2 CPE rescue: inhibitors of DENV2 cytopathic effect. hit rate 1.7% among 350,000. DENV2-infected cells, cytopathic effect rescue, plate reader. AID 651640. CPE inhibition, % at 9.99 µM; in the data active = CPE inhibition above about 20%, passing the limit was not always enough; inconclusive = no clear call, values can overlap the other calls; tested in BHK-21 cells;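 also: 0% = median of neutral control wells and 100% = median of positive control wells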
Cneo AK release: Cryptococcus neoformans lysis via adenylate kinase release; AID 651654; hit rate 0.2% among 360,000; lysis activity, % at 15 µM; C. neoformans lysis, adenylate kinase release luminescence, 4 h; normalised: neutral wells 0, clomiphene wells 100;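 active = mean lysis activity across replicates of at least 80%, whatever share of replicates individually reach that level; inactive = mean lysis activity below 80%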
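Assay system: log-phase C. neoformans yeast / Quantity: yeast cell density of 5 × 10^6 cells/mL / Medium: fresh YPD growth medium / Compound: single dose / Timing: static 4 h at 37 °C with compound, 1 h detection / Measured by: adenylate kinase release luminescence / Read-out: lysis from increased AK signal / Benchmarks: Clomiphene as positive lysis control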
PDI inh: PDI (human) enzyme inhibition. AID 588391. inhibition, % at 10 µM. hit rate 0.052% among 350,000. PDI insulin aggregation turbidity, A650, 90 min. P07237;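 active = mean inhibition across replicates of 30% or more, whatever share of single replicates reach that level; inconclusive = mean inhibition below 30% while every single replicate reaches 30%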
C2C12 statin: suppressors of simvastatin-induced myotoxicity in C2C12 myotubes; hit rate 0.78% among 330,000; rescue of ATP level, % at 7.49 µM; AID 602340; ATP luminescence, 48 h; scaled: DMSO 0, geranylgeraniol control 100;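 active = mean ATP rescue above about 67%, or every replicate alone reaching that limit, limit read from the data, passing the limit was not always enough; inconclusive = no clear call, values can overlap the other calls; inactive = mean under the limit and some replicate under it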;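 also: myotubes were challenged with 10 µM simvastatin during compound exposure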
ERp5 inh: blocks human ERp5 reductase activity on insulin | AID 651711 | hit rate 0.05% among 350,000 | Q15084 | inhibition, % at 9.99 µM | ERp5 insulin aggregation, absorbance 650 nm, 90 min;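 active = mean replicate inhibition above about 25%, with every replicate also reaching it, limit read from the data, passing the limit was not always enough; inconclusive = only one of those two criteria met; inactive = neither criterion met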
Target sequence (Q15084 whole entry, looked up): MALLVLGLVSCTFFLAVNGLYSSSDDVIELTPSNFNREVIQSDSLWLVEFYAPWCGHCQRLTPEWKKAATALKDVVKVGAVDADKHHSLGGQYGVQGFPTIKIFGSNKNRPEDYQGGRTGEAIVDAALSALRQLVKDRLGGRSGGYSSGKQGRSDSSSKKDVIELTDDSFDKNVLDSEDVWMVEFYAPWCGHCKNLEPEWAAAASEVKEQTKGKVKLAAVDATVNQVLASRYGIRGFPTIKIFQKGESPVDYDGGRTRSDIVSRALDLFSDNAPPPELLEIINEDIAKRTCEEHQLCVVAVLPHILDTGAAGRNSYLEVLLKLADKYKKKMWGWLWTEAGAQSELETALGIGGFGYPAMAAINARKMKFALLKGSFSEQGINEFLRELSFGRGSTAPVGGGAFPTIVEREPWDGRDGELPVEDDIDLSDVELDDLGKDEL
CFTR F508del cor: CFTR F508del correction in bronchial cells | hit rate 0.36% among 350,000 | activity (quench increase), % at 7.58 µM | CFBE cells, YFP halide quenching; stimulated with forskolin plus potentiator P3; % fluorescence drop versus neutral controls | AID 720511;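 active = mean added fluorescence quench of at least 8% versus neutral control, with both replicates also reaching 8%; inconclusive = only one of the mean or replicate conditions met; inactive = mean below 8% and not both replicates reaching 8%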;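 also: cells transiently co-express mutant CFTR-F508del with the halide-sensitive YFP; corrector assay measuring rescue of mutant channel to the surface after 24 h compound exposure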
Starred values were filed as active, the others as inactive; ? = inconclusive; / = no result shown.

SMILES	DENV2 CPE rescue	Cneo AK release	PDI inh	C2C12 statin	ERp5 inh	CFTR F508del cor
COc1ccc(NC(=O)N(C)C[C@H]2Oc3c(NC(=O)c4cnccn4)cccc3C(=O)N([C@@H](C)CO)C[C@H]2C)cc1	14.2	-1.4	/	10.7	5.1	0.7
Cc1noc(C)c1NC(=O)Nc1ccc2c(c1)C(=O)N([C@H](C)CO)C[C@@H](C)[C@@H](CN(C)C(=O)Nc1ccccc1)OCCCC[C@@H](C)O2	22.6*	4.0	/	44.9	-3.5	-0.4
C#CCOc1c(Br)cc(/C=N\NC(=O)CN2CCOCC2)cc1OCC	/	-2.0	-8.0	103.3*	/	/
COc1ccc(CC(=O)Nc2ccc(-c3cn4ccccc4n3)cc2)cc1	/	-6.3	-13.7	111.2*	/	/
COc1ccc([C@H]2C(C(=O)O)=C[C@@H](C(C)(C)C)N2S(=O)(=O)c2ccccc2)cc1	82.9*	0.8	-5.4	-14.7	2.0	-3.2
COc1ccc(S(=O)(=O)Nc2ccccc2C(=O)OC2CCCN(C)C2)cc1OC (stereo not given)	/	4.1	8.7	81.8*	/	/
O=C(COC(=O)CNC(=O)c1ccc(Br)o1)Nc1ccc2c(c1)OCCO2	/	2.1	-4.5	141.2*	/	/
Cc1cc(C(=O)CSc2nnnn2-c2ccccc2)c(C)n1CCc1ccccc1	/	-1.4	-10.6	107.3*	/	/
CN(C)C(=O)[C@H]1[C@H](CO)[C@H]2Cn3c(ccc(C4=CCCCC4)c3=O)[C@@H]1N2Cc1cccnc1	-1.8	-5.1	/	-16.8	4.4	-1.4
CNC[C@@H]1OCCCC[C@@H](C)Oc2ccc(NC(=O)Nc3c(C)noc3C)cc2C(=O)N([C@H](C)CO)C[C@H]1C	21.8*	-5.4	/	-25.2	0.7	2.0
O=C(Nc1cccc(Cl)c1)c1nc[nH]c1C(=O)NCCCNC(=O)c1[nH]cnc1C(=O)Nc1cccc(Cl)c1	/	0.5	-11.1	105.8*	0.6	0.6
Nc1ccc2ccc(O)cc2c1	-0.4	1.2	9.2	-2.1	3.1	-2.6
C[C@H](CO)N1C[C@H](C)[C@@H](CN(C)S(=O)(=O)c2ccc(Cl)cc2)Oc2c(NC(=O)Nc3ccc(C(F)(F)F)cc3)cccc2C1=O	8.1	0.2	/	102.5*	3.8	-1.0
O=C(NCCS(=O)(=O)NCc1ccc2c(c1)OCO2)c1ccccc1	-3.2	3.1	-4.7	4.0	1.1	-1.9
O=S(=O)(Cc1ccccc1)N1CCCCN2[C@H](C1)[C@H](c1ccc(C#Cc3ccccc3)cc1)[C@@H]2CO	3.5	-0.1	/	/	-3.2	-0.7
O=C(C[C@@H]1CC[C@@H](NC(=O)c2ccc(F)cc2)[C@@H](CO)O1)NCc1ccncn1	1.4	-2.9	/	9.5	-4.4	-2.3
C[C@@H]1CN([C@H](C)CO)C(=O)Cc2cc(NS(=O)(=O)c3ccc(F)cc3)ccc2O[C@@H]1CN(C)Cc1ccc(-c2ccccc2)cc1	/	/	/	40.1	/	1.8
C[C@@H]1CN([C@@H](C)CO)C(=O)c2cc(NC(=O)CCCN(C)C)ccc2O[C@@H](C)CCCCO[C@H]1CN(C)CC1CCCCC1	3.0	-0.3	/	-54.2	-2.5	2.3
CCOC(=O)CC1(CCc2ccccc2)Oc2ccccc2N1S(=O)(=O)c1ccc(C)cc1 (stereo not given)	-3.0	/	/	/	3.3	-2.2
COc1ccc2c3c([nH]c2c1)[C@@H](CO)N(Cc1ccccc1F)CC31CCN(S(C)(=O)=O)CC1	?	/	/	/	/	-0.3
CC(C(=O)NCc1ccc(Cl)cc1)n1cccc1C(=O)c1ccccc1 (stereo not given)	-4.3	1.4	12.6	24.7	5.1	-2.0
Cc1cccnc1NC(=O)c1cccc(S(=O)(=O)N2CCCC2)c1	31.2*	-0.7	-9.5	1.0	0.5	-1.2
O=C(C[C@H]1C[C@H]2c3cc(NC(=O)c4cccnc4)ccc3O[C@H]2[C@@H](CO)O1)NCc1cccc(F)c1	13.2	-5.0	/	1.6	-6.0	-1.0
COc1cc2cc(CCCOC(=O)CCCC(=O)O)oc(=O)c2cc1OC	38.0*	0.6	-0.6	-2.4	3.3	-2.3
CN(C)CC(=O)N1[C@H](CO)[C@H](c2ccccc2)C12CN(CCC(F)(F)F)C2	20.9*	/	/	/	-2.7	-4.3
CC(C)(C)C(=O)COC(=O)CNC(=O)c1ccc(Oc2ccccc2)cc1	/	-1.0	-4.0	140.8*	/	/
COc1ccc(S(=O)(=O)NCc2cccnc2)c2ccccc12	-0.8	0.7	13.3	93.8*	3.8	2.3
CC(=O)Nc1cccc(/C(C)=N/NC(=O)c2cccc(S(=O)(=O)N3CCCC3)c2)c1	25.0*	-0.5	2.8	4.2	0.0	3.7
